Results as given in ChEMBL document CHEMBL1955828, “Anti-mycobacterial activities of some cationic and anionic calix[4]arene derivatives” (Bioorg Med Chem, 2012).
Values after ≈ are worked out from the molar mass of the structure shown.

Assays:
[1] = test system: Mycobacterium tuberculosis; assay: Antimycobacterial activity against isoniazid-resistant Mycobacterium tuberculosis MYC5165 after 6 days by MTT assay; assay type: functional, organism-based; conditions: MYC5165, 144 h
How it was run: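 Twofold serial compound dilutions in Middlebrook 7H9 broth were inoculated with bacterial suspension in 7H9 (H37Rv, or INH-resistant MYC5165) and incubated 6 days. MTT (1 mg/mL) was then added, followed by 1 more day of incubation, solubilisation buffer, and OD read at 570 nm. MIC was the lowest concentration inhibiting growth relative to untreated bacilli, and IC50 was also determined.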

[2] = test system: Mycobacterium tuberculosis; assay: Ratio of MIC for isoniazid to compound MIC isoniazid-resistant Mycobacterium tuberculosis MYC5165 after 6 days by MTT assay; assay type: functional
[3] = Selectivity ratio of CC50 for human MRC5 cells to MIC for isoniazid-resistant Mycobacterium tuberculosis MYC5165; assay type: functional

Question: Which IC50 [1] does the source give for `Cc1ccc(-c2ccc(COc3c4cc(CCNC(=N)N)cc3Cc3cc(CCNC(=N)N)cc(c3O)Cc3cc(CCNC(=N)N)cc(c3OCc3ccc(-c5ccc(C)cn5)nc3)Cc3cc(CCNC(=N)N)cc(c3O)C4)cn2)nc1.O=C(O)C(F)(F)F` here?
Answer: Its IC50 is 100 nM.

Question: And the MIC [1]?
Answer: Its MIC is 0.4 µM.

Question: And the Ratio [2]?
Answer: Its Ratio is 15.

Question: What about the Ratio [3] of the same molecule?
Answer: The Ratio was 85.

Question: Which MIC [1] does the source give for `NNC(=O)c1ccncc1` [ISONIAZID] here?
Answer: Its MIC is 12.5 µM (≈ 1.71 µg/mL).

Question: What does the source list for `NCCc1cc2c(O)c(c1)Cc1cc(CCN)cc(c1O)Cc1cc(CCN)cc(c1O)Cc1cc(CCN)cc(c1O)C2`?
Answer: IC50 [1]: 700 nM; MIC [1]: 3.2 µM (≈ 1.91 µg/mL)

Question: Which IC50 [1] does the source give for `Cc1ccc(-c2ccc(COc3c4cc(CCN)cc3Cc3cc(CCN)cc(c3O)Cc3cc(CCN)cc(c3OCc3ccc(-c5ccc(C)cn5)nc3)Cc3cc(CCN)cc(c3O)C4)cn2)nc1` here?
Answer: The IC50 was 500 nM.

Question: And the MIC [1]?
Answer: The MIC was 1.6 µM (≈ 1.54 µg/mL).

Question: For `N=C(N)NCCc1cc2c(O)c(c1)Cc1cc(CCNC(=N)N)cc(c1O)Cc1cc(CCNC(=N)N)cc(c1O)Cc1cc(CCNC(=N)N)cc(c1O)C2.O=C(O)C(F)(F)F`, which IC50 [1] is on record?
Answer: Its IC50 is 100 nM.

Question: What about the MIC [1] of the same molecule?
Answer: The MIC was 0.8 µM.

Question: And the Ratio [2]?
Answer: Its Ratio is 15.

Question: And the Ratio [3]?
Answer: Its Ratio is 256.

Question: Which results are given for `Cc1csc(-c2nc(COc3c4cc(CCNC(=N)N)cc3Cc3cc(CCNC(=N)N)cc(c3O)Cc3cc(CCNC(=N)N)cc(c3OCc3csc(-c5nc(C)cs5)n3)Cc3cc(CCNC(=N)N)cc(c3O)C4)cs2)n1.O=C(O)C(F)(F)F`?
Answer: IC50 [1]: < 100 nM; MIC [1]: 0.1 µM; Ratio [2]: 125; Ratio [3]: 6

Question: Which MIC [1] does the source give for `O=C(O)c1cn(C2CC2)c2cc(N3CCNCC3)c(F)cc2c1=O` [CIPROFLOXACIN] here?
Answer: The MIC was 2.5 µM (≈ 0.828 µg/mL).
